Assay results published in the RNAGym collection of RNA variant scans (doi:10.1126/science.aae0568).
This sample holds only a part of the variants without activity.

B1: tRNA (parent)
chain: GUUCCGUUGGCGUAAUGGUAACGCGUCUCCCUCCUAAGGAGAAGACUGCGGGUUCGAGUCCCGUACGGAACG

Variants of: B1
Assay: yeast fitness relative to wild type (ratio to wild type); higher = fitter; tRNA-Arg(CCU), competitive growth, 37 C, YPD
How it was run: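 The tRNA-Arg(CCU) gene variants were made by chemical synthesis with a 3% per-site mutation rate at 69 sites and inserted at the native genomic locus of Saccharomyces cerevisiae. After pooling, the strains were competed in YPD at 37°C for 24 hours in six parallel replicates. Gene amplicons from the start population and each end population were read by 100-nucleotide paired-end sequencing, and Darwinian fitness relative to wild type was taken from genotype frequency changes. Genotypes needed ≥ 100 starting reads, and estimates < 0.5 were set to 0.5.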

| Variant | yeast fitness |
| --- | --- |
| U3A A20U A45U G58C G67C | ≤ 0.5 |
| C4U U8A | 0.66 |
| C4G C11U A36G G63A | ≤ 0.5 |
| A42C A45C U53A A65C A69U | ≤ 0.5 |
| U32A G39A G58A C61A C62G | ≤ 0.5 |
| C5U C22G C29G C60A G67A | ≤ 0.5 |
| A14G C24G A42C G63A | ≤ 0.5 |
| A20G U53C | 0.682 |
| C27A C30G G41C C61G C62U C66U A69U | ≤ 0.5 |
| G23C A65G C66A | ≤ 0.5 |
| A14C C29U A36G A45U | 0.543 |
| G48A G56C A65G | 0.543 |
| C22U G25A U32A A36C A70G | ≤ 0.5 |
| G9C C24G C30U | ≤ 0.5 |
| C30G G56C C62U | ≤ 0.5 |
| C4U G25C A45C C46A | 0.733 |
| G9C A20C C66A | 0.601 |
| A45U G67A | 0.767 |
| U3C A20G | 0.917 |
| C5G U32G | 0.776 |
| C31G G44A U47A G51C C66U | ≤ 0.5 |
| G25A A57U | 0.772 |
| C11A U16C G18C A45C A57C | ≤ 0.5 |
| G23A U47C C49U | ≤ 0.5 |

| Variant | yeast fitness |
| --- | --- |
| C5U A42U C49G C60A | 0.575 |
| G23C C24A U32C A65U G68A | ≤ 0.5 |
| U7G A21U C29A C55A | 0.604 |
| C24U C27U U53G C60A A70G | ≤ 0.5 |
| U2G G68C | 0.705 |
| A20G C33G G56A | 0.639 |
| A21C C22U C31U C33U G48C | ≤ 0.5 |
| U16A G23A C33A | 0.644 |
| G9A U35A A37U C46U A65C | 0.633 |
| A15C C49G C55G | 0.668 |
| U16G G38A U54C A65U | ≤ 0.5 |
| U13A C24A C30A | 0.605 |
| U7A G23A C55A C61A | ≤ 0.5 |
| G56C A57U C60U | 0.698 |
| C5U G56A A65U | 0.854 |
| G6C A14G A20C U47C U64A G67A | ≤ 0.5 |
| A14G A21G G67A | 0.63 |
| U2A C29G C34A C60G | ≤ 0.5 |
| C31U G56A G63C | ≤ 0.5 |
| C5U A20U A45C C60U C61A | ≤ 0.5 |
| G6A C31A G51C C55G A57U C66U | ≤ 0.5 |
| C24U G50A A65U | 0.569 |
| C24U C29G A43C C55G G68A | ≤ 0.5 |
| C5G U54C | 0.814 |

| Variant | yeast fitness |
| --- | --- |
| C5A U7A G39A C60U C62A | ≤ 0.5 |
| U2G C33A C49G | ≤ 0.5 |
| A20C U32G A45G U53A U54A | 0.533 |
| U32G C61U A69C | 0.746 |
| U2C C61U A65G | 0.711 |
| G38A A65U G68U | 0.665 |
| C27U C30A A69U | 0.585 |
| C4G C11U U28G A45C U53A G63C | 0.559 |
| U3C A65G | 0.887 |
| U26A C30A C34A G48C | 0.583 |
| A45C U47C C49U | 0.806 |
| G25A A70G | 1.04 |
| A15G C24G G52A C66G G67A | ≤ 0.5 |
| C11A G18A A36G A42C C66U | 0.658 |
| U3C G25A U59A | 0.642 |
| G52A C66A A69U | 0.551 |
| U13C G52A C55G A69U | ≤ 0.5 |
| U7A G12C C34U C66G | ≤ 0.5 |
| C27G C29U A37U | ≤ 0.5 |
| G17C A36G C66U A69C | 0.803 |
| G9C U28C A42U U59G | ≤ 0.5 |
| A42G G51C | ≤ 0.5 |
| U26C U28A | 0.727 |
| U47C A57G A65U C66A A69C | ≤ 0.5 |

| Variant | yeast fitness |
| --- | --- |
| C5A U64A | 0.766 |
| A43G G58U | 0.707 |
| A37C C55A A65C | 0.603 |
| U16A G56C A57U C60U | ≤ 0.5 |
| G12A A21G C34U C62A A69U | ≤ 0.5 |
| G17C A70C | 0.751 |
| A15G C27A A43G | ≤ 0.5 |
| U8C G41C A69U | 0.637 |
| C24A U26G A43C C62G G63A C66G A69G | 0.531 |
| C22A G25A | 0.992 |
| C11A A21C G25C C34A A36U G44A | ≤ 0.5 |
| U3A C22U G39A C66U | 0.576 |
| U2C A37U U53A | 0.727 |
| C11G C29U U35C C66A | ≤ 0.5 |
| A14C U16A U26C C66U A69C | ≤ 0.5 |
| C5U A37C C60U G67A | 0.558 |
| C4U C5G U28C A70C | 0.637 |
| G12A C49U C66A | ≤ 0.5 |
| C24G U26A C46A G58C | ≤ 0.5 |
| C5G G6A | 0.659 |
| C31A A37C G58C | 0.521 |
| C4U A21U A42G G50C C66U A70U | ≤ 0.5 |
| C4G C5U U16A C34A C66A | ≤ 0.5 |
| A40C C55G A69U | ≤ 0.5 |

| Variant | yeast fitness |
| --- | --- |
| U13A C24A A45C | ≤ 0.5 |
| C4A A15G G17A C30G G48A U53C C62U | ≤ 0.5 |
| U8C A42G C49G C62A | ≤ 0.5 |
| C31U U47C G63A | 0.687 |
| U2C A14G U47G | 0.593 |
| C4G A36C A37G U64A | ≤ 0.5 |
| U7G C61U A70G | 0.669 |
| C4U U28C | 1.02 |
| U2G C62G A69C | ≤ 0.5 |
| C4U U32A A69U | 0.601 |
| U3A U8A A43U C55U | ≤ 0.5 |
| U8A U19C A36U | ≤ 0.5 |
| C34U A36C A70C | 0.594 |
| G25C A42U A43G U53C A65G | ≤ 0.5 |
| U16C C66U | 0.891 |
| U2A G12C C34G A65U | ≤ 0.5 |
| U8A C46A G68C | ≤ 0.5 |
| A37C U47A G58A | ≤ 0.5 |
| U2A A37U | 0.689 |
| A42G A43C | 1.17 |
| C24A U26A C31A C55A U64C | ≤ 0.5 |
| G10A C11U C29A C34A G44A C66G | 0.545 |
| G48A U54C C66U | ≤ 0.5 |
| C5G C27U G44C G48C | ≤ 0.5 |

| Variant | yeast fitness |
| --- | --- |
| C11G C22G C27G C62U | 0.578 |
| G6C G23C C24A C61U | ≤ 0.5 |
| A37C U59C | 0.699 |
| A15U G52C | ≤ 0.5 |
| A45C U64G | 0.654 |
| C24U U32C G39C | 0.517 |
| C29G G52C A57U A65G | ≤ 0.5 |
| U3A C5A A45C G50C | ≤ 0.5 |
| U2A A57U G68C | ≤ 0.5 |
| G18C A70C | 0.687 |
| U32C G48A A70U | 0.783 |
| C11A A21G C62G C66U | ≤ 0.5 |
| G51A U53G G58A | ≤ 0.5 |
| G12C U32G A40U A57U A65U | 0.568 |
| U7A C55A | 0.571 |
| A57G A70C | 0.859 |
| A20C C33A A70G | 0.592 |
| U2C G23C C31G C33U A42G G52C A70G | ≤ 0.5 |
| G38C G63C A65G | ≤ 0.5 |
| U16A G48A C62G A69U | 0.629 |
| U13A G41A G67A | 0.546 |
| C29G C49A A70C | 0.538 |
| A43G G51C | 0.56 |
| A20U G44C C60A | 0.617 |

| Variant | yeast fitness |
| --- | --- |
| C5U U16G A40G A42U G52A | ≤ 0.5 |
| G12A A21G C46G G51A G67C | ≤ 0.5 |
| G18C A37U A40U U64C G67A | ≤ 0.5 |
| A36U U53A | 0.728 |
| G10C C24U | 0.716 |
| A37U G52A U54C G56C A57G | ≤ 0.5 |
| C4U U64G | 1.09 |
| U2A U3G C29G C30G C46A | ≤ 0.5 |
| C11U U13G U19A C22G G25A A69U | ≤ 0.5 |
| A36G G48A C49U | 0.606 |
| C11A C27G C31A G68A | ≤ 0.5 |
| A37C C60U G67A | 0.522 |
| C27A U28C A37C | ≤ 0.5 |
| A43G C61U | 0.887 |
| C33U G39C | 0.622 |
| C22A U47A A70G | 0.577 |
| U19A C27A C31A G52A G58C A70G | ≤ 0.5 |
| U8G C11A C24A C29A C34U C61G A65C | ≤ 0.5 |
| U2A C5A G48C C55G C66A | ≤ 0.5 |
| C31A A37U G67C | 0.575 |
| U2A A14C A20G A36G U54C C55U G68C | 0.544 |
| U8C C29G U35G C61U | ≤ 0.5 |
| A14G C27G A65U G68U | ≤ 0.5 |
